ChEMBL document CHEMBL1759845, “Potent inhibitors of hepatitis C core dimerization as new leads for anti-hepatitis C agents” (Bioorg Med Chem Lett, 2011)

Assays:
[1] = Inhibition of Hepatitis C virus core protein dimerization by core dimerization assay; design: species or system Hepacivirus hominis
Hepatitis C virus [2] = assay: Antiviral activity against Hepatitis C virus JFH-1 J6 infected in human HuH7.5 cells assessed as inhibition of virus propagation measured after 72 hrs; type: functional, organism-based, Hepacivirus hominis; conditions: subtype 2a JFH1 J6, Huh-7, 72 h
How it was run: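 Huh-7.5 hepatoma cells infected with HCV genotype 2a J6/JFH-1 were treated with inhibitor at 0.001–100 µM. […] An NS3/NS4A protease inhibitor served as positive control. Values are means of three experiments.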

Hepatitis C virus [3] = assay: Antiviral activity against Hepatitis C virus JFH-1 J6 infected in human HuH7.5 cells assessed as inhibition of virus propagation measured after 72 hrs of transfer to fresh media; type: functional, organism-based, Hepacivirus hominis; conditions: subtype 2a JFH1 J6, Huh-7, 72 h
How it was run: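 Huh-7.5 hepatoma cells, HCV 2a J6/JFH-1. Virus secreted during the initial 72 hr inhibitor-treated culture (0.001–100 µM) was used to infect fresh cells, which were cultured a second 72 hr (T2). HCV propagation was then assessed, with an NS3/NS4A protease inhibitor as positive control. Values are means of three experiments.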

[4] = Cytotoxicity against human Huh7.5 cells; type: cell-based; conditions: huh-7
How it was run: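 Huh-7.5 hepatoma cells; read-out is the 50% cytotoxic concentration (CC50), reported as the mean of three experiments.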

Structure (SMILES) | IC50 [1] | EC50 (Hepatitis C virus [2]) | EC50 (Hepatitis C virus [3]) | CC50 [4]
COC(=O)C1=C(C(=O)OC)[C@@H]2N(CCCN3c4ccccc4[C@]45CCC(=O)N(Cc6ccccc6)C4=NC(C(=O)OC)=C(C(=O)OC)[C@H]35)c3ccccc3[C@@]23CCC(=O)N(Cc2ccccc2)C3=N1 | 2900 nM | 88 nM | 735 nM | > 36 µM
COC(=O)C1=C(C(=O)OC)[C@@H]2N(CCCCCN3c4ccccc4[C@]45CCC(=O)N(Cc6ccccc6)C4=NC(C(=O)OC)=C(C(=O)OC)[C@H]35)c3ccccc3[C@@]23CCC(=O)N(Cc2ccccc2)C3=N1 (mixture of isomers) | 720 nM | 90 nM | 29900 nM | > 36 µM
COC(=O)C1=C(C(=O)OC)[C@@H]2N(CCCCCn3cc(CNC(C)=O)nn3)c3ccccc3[C@@]23CCC(=O)N(Cc2ccccc2)C3=N1 (racemic) | 341 nM | 26200 nM | 56200 nM | 150 µM
COC(=O)C1=C(C(=O)OC)[C@@H]2N(CCCCCn3cc(-c4ccc(OC)cc4C)nn3)c3ccccc3[C@@]23CCC(=O)N(Cc2ccccc2)C3=N1 (racemic) | 92 nM | 1400 nM | 1100 nM | > 100 µM
COc1ccc2c(O[C@@H]3C[C@H]4C(=O)N[C@]5(C(=O)O)C[C@H]5/C=C\CCCCC[C@H](NC(=O)OC5CCCC5)C(=O)N4C3)cc(-c3csc(NC(C)C)n3)nc2c1 [CILUPREVIR] |  | 72 nM | 71 nM | 
COC(=O)C1=C(C(=O)OC)[C@@H]2N(CCOCCN3c4ccccc4[C@]45CCC(=O)N(Cc6ccccc6)C4=NC(C(=O)OC)=C(C(=O)OC)[C@H]35)c3ccccc3[C@@]23CCC(=O)N(Cc2ccccc2)C3=N1 | 98 nM | 480 nM | 2500 nM | > 100 µM
